Bioassay records from PubChem BioAssay.
MC4R antag cAMP: blocks human MC4R cAMP signaling; P32245; MC4R-expressing cells, MTII-stimulated cAMP, LANCE TR-FRET; inhibition, % at 6.5 µM; hit rate 0.48% among 360,000;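 active = inhibition above its plate's cutoff, the mean of tested wells on that plate plus 3 SD, cut at about 29% in these data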;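 also: 0% = Melanotan II alone and 100% = Melanotan II plus saturating MCL0020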
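Material: U2OS-MC4R stable cell line | Reagent: Melanotan II challenge after compound preincubation | Doses: One concentration, 6.5 µM nominal | Incubation: 30-min compound preincubation, 1-h Melanotan II challenge, 1-h detection, room temperature | Signal: TR-FRET cAMP assay | Replicates: One well per compound, no replicates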
TLR4 MyD88 comp: blocks binding of human TLR4 to MyD88. O00206+Q99836. HeLa CL3-4 TLR4/MyD88 BLA complementation, FRET ratio. inhibition, % at 8.4 µM. hit rate 0.18% among 200,000; in the data active = inhibition above about 25%;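 also: 0% = vehicle and 100% = reference inhibitor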
Target sequence (O00206 whole entry, looked up): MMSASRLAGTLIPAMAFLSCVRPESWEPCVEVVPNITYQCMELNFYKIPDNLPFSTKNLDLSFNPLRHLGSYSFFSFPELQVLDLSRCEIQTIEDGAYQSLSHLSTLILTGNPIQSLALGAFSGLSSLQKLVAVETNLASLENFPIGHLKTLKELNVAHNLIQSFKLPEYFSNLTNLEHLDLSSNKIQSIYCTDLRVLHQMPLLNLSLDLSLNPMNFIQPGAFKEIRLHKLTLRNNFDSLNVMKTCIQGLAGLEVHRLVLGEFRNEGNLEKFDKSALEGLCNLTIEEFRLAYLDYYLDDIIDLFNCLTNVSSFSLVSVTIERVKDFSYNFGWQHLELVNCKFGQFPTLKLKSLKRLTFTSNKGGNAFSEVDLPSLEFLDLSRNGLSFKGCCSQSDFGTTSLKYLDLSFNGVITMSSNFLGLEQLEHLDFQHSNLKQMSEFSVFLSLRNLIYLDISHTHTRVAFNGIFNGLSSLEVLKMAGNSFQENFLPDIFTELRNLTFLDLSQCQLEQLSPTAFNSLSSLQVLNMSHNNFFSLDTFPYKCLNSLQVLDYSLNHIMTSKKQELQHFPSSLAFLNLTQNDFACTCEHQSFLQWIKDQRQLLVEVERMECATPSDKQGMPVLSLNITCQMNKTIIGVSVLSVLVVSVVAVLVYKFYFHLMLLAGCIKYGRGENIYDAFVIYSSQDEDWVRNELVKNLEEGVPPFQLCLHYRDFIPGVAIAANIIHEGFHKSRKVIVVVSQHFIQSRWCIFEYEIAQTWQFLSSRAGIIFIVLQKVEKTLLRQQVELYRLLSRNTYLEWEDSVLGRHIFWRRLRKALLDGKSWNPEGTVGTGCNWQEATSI
Target sequence (Q99836 whole entry, looked up): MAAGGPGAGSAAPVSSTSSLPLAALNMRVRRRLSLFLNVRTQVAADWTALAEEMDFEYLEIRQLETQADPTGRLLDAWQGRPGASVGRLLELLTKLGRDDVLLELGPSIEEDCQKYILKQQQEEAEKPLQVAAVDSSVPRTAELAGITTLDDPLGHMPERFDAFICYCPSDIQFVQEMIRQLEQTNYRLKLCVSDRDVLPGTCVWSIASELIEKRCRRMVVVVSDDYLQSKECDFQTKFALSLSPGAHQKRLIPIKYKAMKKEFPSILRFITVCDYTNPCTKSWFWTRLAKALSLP
MC4R ag barr: agonists of human melanocortin 4 receptor (MC4R) beta-arrestin | hit rate 0.98% among 360,000 | P32245 | U2OS MC4R beta-arrestin complementation, luminescence; percent of melanotan II response, DMSO zero | activation, % at 8.9 µM;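 active = activation above a per-plate cutoff, the mean activation of sample wells on that plate plus 3 SD, cut at about 8% in these data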
NOD2 RIPK2 PPI: inhibitors of human NOD2-RIPK2 interaction; inhibition, % at 4.98 µM; CHO BLA complementation NOD2-RIPK2, CCF4 ratio; hit rate 0.38% among 360,000; in the data active = inhibition above about 21%;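 also: 0% = vehicle only and 100% = reference blocker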
TLR9-MyD88 inh: TLR9-MyD88 interaction inhibition; Q9NR96+Q99836; AID 504734; hit rate 0.21% among 340,000; inhibition, % at 4.98 µM; CHO BLA complementation TLR9-MyD88, CCF4 FRET ratio;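 active = inhibition above the mean over all tested compounds plus 3 SD, cut at about 21% in these data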;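 also: 0% = DMSO only wells and 100% = clavulanate BLA inhibitor control wells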
TLR9-MyD88 cf: confirmation of human TLR9-MyD88 binding inhibitors | shares compounds with TLR9-MyD88 inh | CHO TLR9/MyD88 BLA complementation, CCF4 FRET ratio | inhibition, % at 4.98 µM | hit rate 51% among 680;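 active = mean inhibition across three repeats above about 21% taken from the earlier screen, limit read from the data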;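 also: blue over green emission ratio reports constitutive TLR9 MyD88 association via BLA complementation; 0% = DMSO vehicle wells and 100% = clavulanate BLA inhibitor wells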
BLA nonselective: beta-lactamase reporter inhibition, counter-screen artifact | shares compounds with TLR9-MyD88 inh | inhibition, % at 4.98 µM | CHO-BLA cells, CCF4 FRET ratio, BLA reporter | hit rate 7% among 680;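 active = mean inhibition above a 50% cutoff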;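 also: counterscreen of TLR9-MyD88 hits on CMV-driven BLA in CHO-K1 cells; 0% = DMSO alone and 100% = clavulanate blocking BLA; higher means less blue over green ratio so more BLA blockade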
TLR9 CHO cytotox: counter-screen for TLR9-MyD88 inhibitors: cytotoxicity in CHO cells | shares compounds with TLR9-MyD88 inh | inhibition, % at 4.98 µM | hit rate 39% among 680 | AID 588336 | luminescence; in the data active = inhibition above about 11%
cAMP nonselect: nonselective cAMP signaling inhibitor, MC4R antagonist counter-screen | shares compounds with MC4R antag cAMP | parental U2OS, forskolin cAMP, LANCE TR-FRET | inhibition, % at 6.5 µM | hit rate 26% among 1,600 | AID 602193;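 active = mean inhibition over triplicates above the low-control well mean plus 3 SD, set per campaign, cut at about 13% in these data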;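 also: signal is single emission at 671 nm which falls as cellular cAMP rises; 0% = forskolin-stimulated wells and 100% = buffer without forskolin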
MC4R antag conf: human MC4R cAMP antagonism confirmation | shares compounds with MC4R antag cAMP | MC4R-expressing cells, MTII-stimulated cAMP, TR-FRET | inhibition, % at 6.5 µM | hit rate 27% among 1,600 | AID 602195; in the data active = inhibition above about 29%;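 also: 0% = agonist stimulated wells alone and 100% = agonist stimulated wells plus saturating reference antagonist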
Active calls of the source: *; x = no result shown. Only some compounds are listed: those with a hit (about 1.8% of all), similar ones and a draw of the others.

SMILES | MC4R antag cAMP | TLR4 MyD88 comp | MC4R ag barr | NOD2 RIPK2 PPI | TLR9-MyD88 inh | TLR9-MyD88 cf | BLA nonselective | TLR9 CHO cytotox | others
O=C(O)c1ccc(S(=O)(=O)N2CCCc3ccccc32)cc1 | 3.9 | x | -2.2 | -8.8 | -5.0 | x | x | x
CCOc1ccc(OCC(=O)Nc2ccc(OC)cc2[N+](=O)[O-])cc1 | -6.4 | 6.8 | 0.8 | -8.0 | -4.9 | x | x | x
COc1cc(/C=C/C(=O)O)cc(S(=O)(=O)NCc2ccc3c(c2)OCO3)c1OC | -0.2 | 1.2 | -3.0 | -7.1 | 21.3* | 3.3 | -0.3 | -4.9
CC(=O)N1C[C@H]2CON(C)[C@H]2C[C@H]1c1ccc(-c2ccccc2)cc1 | 14.2 | x | 0.2 | -5.2 | 2.7 | x | x | x
COc1cc(/C=C2\SC(=S)N(Nc3ncc(C(F)(F)F)cc3Cl)C2=O)ccc1O | 4.5 | 11.5 | -4.4 | 13.1 | 26.3* | 1.4 | 1.8 | 4.1
COc1ccc(OCC(O)CNC(=O)/C=C/c2cccc([N+](=O)[O-])c2)cc1 (centres undefined) | 23.4 | 6.3 | -2.6 | -1.1 | 22.8* | -2.6 | -0.8 | 1.9
CC1CCN(c2ccc3c(c2)S(=O)(=O)c2ccccc2C3=O)CC1 | 0.1 | x | 0.4 | 19.3 | 32.0* | 22.0* | 23.6 | 4.8
Cc1nn(C)cc1CNC(=O)/C=C/c1cnn(C)c1 | -2.3 | -11.9 | -1.3 | -12.4 | -0.9 | x | x | x
Cc1ccccc1N1CCN(Cc2ccc(Br)o2)CC1 | -0.2 | x | 1.2 | -6.0 | -3.9 | x | x | x
OCCCCc1nccc2c1[nH]c1ccccc12 | 6.2 | x | 0.3 | -4.7 | -3.5 | x | x | x
COc1ccccc1C1C=C(c2ccc(C)cc2)Nc2nnnn21 (centres undefined) | -1.8 | -9.0 | 3.7 | 13.3 | 22.4* | 2.1 | 2.0 | 8.3
CSCC[C@H](CO)NC(=O)[C@H]1O[C@@H](n2cnc3c(N)ncnc32)[C@H](O)[C@@H]1O | x | x | x | -2.8 | x | x | x | x
NC(=O)C1CCN(c2ccc3c(c2)S(=O)(=O)c2ccccc2C3=O)CC1 | -6.0 | x | -2.3 | 1.3 | 22.9* | 6.1 | 5.1 | 0.0
O=C(COC(=O)/C=C/c1ccc(Cl)cc1)Nc1ccc2[nH]c(=O)[nH]c2c1 | 21.2 | x | 6.6 | 1.9 | 23.1* | 8.9 | 5.4 | 13.5*
C[C@@H]1CN([C@H](C)CO)C(=O)CCCn2nncc2CO[C@H]1CN(C)C(=O)Cc1ccccc1 | 2.4 | x | 0.2 | -8.6 | -17.6 | x | x | x
CCCCS(=O)(=O)/C=C\C=C/S(=O)(=O)CCCC | 13.7 | 13.1 | -4.2 | 91.3* | 33.6* | 36.7* | 34.7 | 100.0*
O=S(=O)(SC1=NCCN1)c1ccccc1 | -0.4 | x | -0.3 | -5.2 | 3.3 | x | x | x
Cc1ccccc1OCC(=O)Nc1ccccc1-c1ccccc1NC(=O)COc1ccccc1C | 8.7 | -14.3 | -0.4 | -1.0 | 7.2 | x | x | x
COc1cccc(CN2CC(C(=O)NCCCCc3ccccn3)CCC2=O)c1 (centres undefined) | 2.4 | x | -2.8 | 6.6 | -5.2 | x | x | x
Cc1c(O)ccc2c(CN3CCN(CCO)CC3)cc(=O)oc12 | 14.9 | -3.1 | 2.4 | 12.5 | 26.8* | 10.3 | 8.4 | 1.5
CC(=N/O)/C(C)=N\NC(=O)c1ccccn1 | -0.5 | 7.3 | -2.2 | 5.6 | 53.5* | 3.6 | 4.6 | 6.0
COc1ccc(NC(=O)/C(Cl)=C(/Cl)S(=O)Cc2ccc(Cl)cc2)cn1 (centres undefined) | 76.4* | 24.6 | -7.1 | 67.6* | 54.5* | 55.7* | 36.1 | 98.8* | cAMP nonselect=10.5;MC4R antag conf=53.5*
